The test system of experiment [1] is CT26. As to the kind of experiment: Antimetastatic activity against mouse CT26 cells allografted in BALB/c mouse assessed as decrease in cancer cell volume in liver at 10 ug/ml preincubated for 30 mins prior to inoculation measured on day 14 relative to control. The class given is functional. The essentials: (§1)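 Male BALB/c mice, 6–8 weeks old and anesthetized (n = 10 per group; three independent experiments), received an intrasplenic injection of 1.5 × 10⁵ viable CT26-CC cells in 0.1 mL Hank's balanced salt solution. Mice were killed on day 14. Densitometric and stereological image analysis gave metastases per 100 mm³ liver (fifteen sections per liver) and the percentage of liver volume occupied.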

A further experiment relates to BL21. The experiment in a line: Inhibition of I-domain of human integrin alphaL (amino acid residues 128 to 307) plus initial methionine K287C/K294C mutant-ICAM1 interaction expressed in BL21 cells after 4 hrs by NMR analysis.
Experiment [2] is described as follows: Binding affinity to I-domain of human integrin alphaL (amino acid residues 128 to 307) plus initial methionine K287C/K294C mutant expressed in BL21 cells by NMR spectroscopy. The class given is cell-based.
In experiment [3] the test system is CT26. As to the kind of experiment: Antimetastatic activity against mouse CT26 cells allografted in BALB/c mouse assessed as reduction in metastasis density at 10 ug/ml preincubated for 30 mins prior to inoculation measured on day 14 relative to control. It counts as functional. The procedure, abridged: as §1
For experiment [4], the system named is B16. As to the kind of experiment: Inhibition of VEGF production in mouse B16 M cells at 10 ug/ml preincubated for 30 mins prior to ICAM addition measured after 2 hrs by ELISA. It counts as functional, cell-based.
Experiment [5] has as its system B16. The experiment in a line: Inhibition of VEGF production in mouse B16 M cells at 10 ug/ml preincubated for 30 mins prior to H2O2 addition measured after 2 hrs by ELISA. It counts as functional, cell-based.
For a further experiment, the system named is B16M. As to the kind of experiment: Inhibition of VLA-4/VCAM-1 interaction in mouse B16M cells assessed as PMA-induced adhesion to immobilized VCAM-1 at 25 ug/ 5 x 10^5 cells after 30 mins by microplate reader analysis. It counts as cell-based.
For experiment [6], the target named is T1, Integrin alpha-L (Homo sapiens) (UniProt P20701).
T1 sequence (whole entry): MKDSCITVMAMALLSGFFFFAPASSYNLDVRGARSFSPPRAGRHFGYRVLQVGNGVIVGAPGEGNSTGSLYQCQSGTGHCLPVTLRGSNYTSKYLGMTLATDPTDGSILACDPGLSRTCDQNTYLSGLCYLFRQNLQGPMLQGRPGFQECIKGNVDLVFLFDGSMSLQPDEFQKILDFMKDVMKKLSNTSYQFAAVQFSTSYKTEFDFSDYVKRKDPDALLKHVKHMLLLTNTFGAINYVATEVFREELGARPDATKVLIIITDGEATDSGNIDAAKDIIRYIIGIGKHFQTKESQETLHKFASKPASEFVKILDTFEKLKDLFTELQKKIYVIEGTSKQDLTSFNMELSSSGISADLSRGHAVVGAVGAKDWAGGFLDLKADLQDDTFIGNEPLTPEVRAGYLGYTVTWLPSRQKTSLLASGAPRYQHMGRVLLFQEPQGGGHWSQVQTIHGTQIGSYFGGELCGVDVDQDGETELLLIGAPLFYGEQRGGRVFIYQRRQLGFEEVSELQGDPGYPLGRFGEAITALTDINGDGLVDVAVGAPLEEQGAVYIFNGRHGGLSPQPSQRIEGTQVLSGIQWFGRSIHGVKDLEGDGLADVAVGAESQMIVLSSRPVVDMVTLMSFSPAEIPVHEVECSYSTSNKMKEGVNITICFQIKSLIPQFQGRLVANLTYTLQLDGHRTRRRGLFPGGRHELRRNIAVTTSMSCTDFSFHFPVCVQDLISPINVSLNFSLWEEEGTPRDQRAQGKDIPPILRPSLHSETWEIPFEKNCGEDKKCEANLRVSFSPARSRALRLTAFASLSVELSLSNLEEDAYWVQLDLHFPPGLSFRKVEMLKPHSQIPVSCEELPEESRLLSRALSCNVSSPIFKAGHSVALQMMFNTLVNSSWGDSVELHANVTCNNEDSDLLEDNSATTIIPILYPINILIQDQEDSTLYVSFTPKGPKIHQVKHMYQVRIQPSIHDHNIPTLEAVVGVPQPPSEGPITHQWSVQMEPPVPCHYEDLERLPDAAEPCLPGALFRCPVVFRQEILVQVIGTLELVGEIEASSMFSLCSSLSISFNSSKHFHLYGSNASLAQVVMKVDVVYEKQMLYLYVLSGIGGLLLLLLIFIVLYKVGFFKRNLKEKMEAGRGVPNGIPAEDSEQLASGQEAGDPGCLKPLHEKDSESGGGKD
As to the kind of experiment: Inhibition of LFA-1/ICAM-1 interaction in human peripheral blood leukocytes assessed as reduction on PMA-induced adhesion to immobilized human recombinant ICAM-1 at 20 ug/ 5 x 10^5 cells after 30 mins by fluorescence assay. It counts as cell-based. The procedure, abridged:
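Human peripheral blood leukocytes were stimulated with PMA and preincubated with compound. Adhesion to immobilized recombinant human ICAM-1, a commercial form containing all five extracellular domains, was then quantified. Significance was assessed by ANOVA with Bonferroni post hoc test.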

Experiment [7] has as its target T2, Integrin alpha-L (Mus musculus) (UniProt P24063).
T2 sequence (whole entry): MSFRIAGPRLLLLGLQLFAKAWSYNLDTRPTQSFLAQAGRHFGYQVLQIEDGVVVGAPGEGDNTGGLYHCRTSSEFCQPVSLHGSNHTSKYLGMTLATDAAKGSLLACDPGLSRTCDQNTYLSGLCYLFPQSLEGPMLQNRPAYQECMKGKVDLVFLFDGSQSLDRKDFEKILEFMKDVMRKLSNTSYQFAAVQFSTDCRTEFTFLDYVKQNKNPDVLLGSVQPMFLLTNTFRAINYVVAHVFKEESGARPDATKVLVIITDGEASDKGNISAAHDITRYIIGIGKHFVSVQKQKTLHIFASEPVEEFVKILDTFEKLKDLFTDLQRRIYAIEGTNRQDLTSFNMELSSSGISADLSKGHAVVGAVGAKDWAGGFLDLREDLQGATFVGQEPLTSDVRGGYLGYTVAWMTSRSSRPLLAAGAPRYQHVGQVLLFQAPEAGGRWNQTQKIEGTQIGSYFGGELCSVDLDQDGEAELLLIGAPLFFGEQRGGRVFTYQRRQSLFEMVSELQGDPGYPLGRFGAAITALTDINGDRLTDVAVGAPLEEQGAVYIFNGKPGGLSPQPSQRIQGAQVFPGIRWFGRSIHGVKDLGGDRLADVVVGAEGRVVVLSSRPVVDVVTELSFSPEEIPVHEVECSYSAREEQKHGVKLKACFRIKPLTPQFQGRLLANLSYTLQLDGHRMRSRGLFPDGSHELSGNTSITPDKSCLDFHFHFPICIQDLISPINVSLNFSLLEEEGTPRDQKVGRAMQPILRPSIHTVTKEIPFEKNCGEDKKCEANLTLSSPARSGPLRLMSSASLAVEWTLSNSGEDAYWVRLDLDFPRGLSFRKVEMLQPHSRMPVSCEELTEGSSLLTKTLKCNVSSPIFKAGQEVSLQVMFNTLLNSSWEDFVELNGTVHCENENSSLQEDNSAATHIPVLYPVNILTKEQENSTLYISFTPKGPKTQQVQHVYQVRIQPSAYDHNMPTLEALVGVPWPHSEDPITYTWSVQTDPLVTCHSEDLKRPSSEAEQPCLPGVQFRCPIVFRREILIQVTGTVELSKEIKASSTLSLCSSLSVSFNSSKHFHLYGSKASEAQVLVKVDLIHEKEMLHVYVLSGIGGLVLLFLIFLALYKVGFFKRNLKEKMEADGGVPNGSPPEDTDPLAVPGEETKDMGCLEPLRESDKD
As to the kind of experiment: Inhibition of LFA-1/ICAM-1 interaction in mouse CT26 cells assessed as PMA-induced adhesion to ICAM-1 expressing HSE cells at 20 ug/ 5 x 10^5 cells by fluorometric microplate reader analysis. It counts as cell-based. The essentials:
(§2)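 CT26-CC or Lim51b-CC cells were stimulated with PMA and preincubated for 30 min with compound or anti-LFA-1 antibody. Adhesion to hepatic sinusoidal endothelial cells was then quantified using a previously validated in vitro bioassay. Significance was assessed by ANOVA with Bonferroni post hoc test.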

The next experiment has as its target T3, Integrin alpha-L (Homo sapiens, UniProt P20701).
T3 sequence (P20701 whole entry): T1 sequence (whole entry)
The experiment in a line: Binding affinity to I-domain of human integrin alphaL (amino acid residues 128 to 307) plus initial methionine expressed in Escherichia coli by NMR spectroscopy.

For experiment [8], the target named is T2, Integrin alpha-L (Mus musculus). The experiment in a line: Inhibition of LFA-1/ICAM-1 interaction in mouse Lim51b cells assessed as PMA-induced adhesion to ICAM-1 expressing HSE cells at 20 ug/ 5 x 10^5 cells after 30 mins by fluorometric microplate reader analysis. It counts as cell-based. The essentials:
as §2

For experiment [9], the target named is Integrin alpha-2 (Homo sapiens) (UniProt P17301). The experiment in a line: Binding affinity to integrin alpha2 I-domain (unknown origin).
The species named for another experiment is Homo sapiens. The experiment in a line: Binding affinity to protein G B1-domain (unknown origin).
In experiment [10] the test system is CT26. The experiment in a line: Antitumor activity against mouse CT26 cells allografted in BALB/c mouse assessed as decrease in tumor volume at 2.5 mg/kg, sc measured on day 15 relative to control. The following applies: route subcutaneous. It counts as functional. Further details: scale not given: the % may be the effect or the level left. The procedure, abridged:
(§3)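 BALB/c mice were injected subcutaneously with 5 × 10⁵ CT26-CC cells. Compound/PAMAM G3.5 was then given as daily subcutaneous injections at 2.5 mg/kg. Primary tumors were removed on day 15 and their volume was measured. Ki67 was scored by immunohistochemistry as the percentage of positive tumor cells across 10 random fields. Significance was assessed by ANOVA with a post hoc test.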

The subject of experiment [11] is CT26. As to the kind of experiment: Antitumor activity against mouse CT26 cells allografted in BALB/c mouse assessed as decrease in expression level of protein Ki67 at 2.5 mg/kg, sc measured on day 15 relative to control. It counts as functional. Set-up: scale not given: the % may be the effect or the level left. The following applies: route subcutaneous. The procedure, abridged:
as §3

Active and inactive are the calls of the source. No cut-off for these calls is given here.

Integrin alpha-2 (Homo sapiens), sequence (P17301 whole entry): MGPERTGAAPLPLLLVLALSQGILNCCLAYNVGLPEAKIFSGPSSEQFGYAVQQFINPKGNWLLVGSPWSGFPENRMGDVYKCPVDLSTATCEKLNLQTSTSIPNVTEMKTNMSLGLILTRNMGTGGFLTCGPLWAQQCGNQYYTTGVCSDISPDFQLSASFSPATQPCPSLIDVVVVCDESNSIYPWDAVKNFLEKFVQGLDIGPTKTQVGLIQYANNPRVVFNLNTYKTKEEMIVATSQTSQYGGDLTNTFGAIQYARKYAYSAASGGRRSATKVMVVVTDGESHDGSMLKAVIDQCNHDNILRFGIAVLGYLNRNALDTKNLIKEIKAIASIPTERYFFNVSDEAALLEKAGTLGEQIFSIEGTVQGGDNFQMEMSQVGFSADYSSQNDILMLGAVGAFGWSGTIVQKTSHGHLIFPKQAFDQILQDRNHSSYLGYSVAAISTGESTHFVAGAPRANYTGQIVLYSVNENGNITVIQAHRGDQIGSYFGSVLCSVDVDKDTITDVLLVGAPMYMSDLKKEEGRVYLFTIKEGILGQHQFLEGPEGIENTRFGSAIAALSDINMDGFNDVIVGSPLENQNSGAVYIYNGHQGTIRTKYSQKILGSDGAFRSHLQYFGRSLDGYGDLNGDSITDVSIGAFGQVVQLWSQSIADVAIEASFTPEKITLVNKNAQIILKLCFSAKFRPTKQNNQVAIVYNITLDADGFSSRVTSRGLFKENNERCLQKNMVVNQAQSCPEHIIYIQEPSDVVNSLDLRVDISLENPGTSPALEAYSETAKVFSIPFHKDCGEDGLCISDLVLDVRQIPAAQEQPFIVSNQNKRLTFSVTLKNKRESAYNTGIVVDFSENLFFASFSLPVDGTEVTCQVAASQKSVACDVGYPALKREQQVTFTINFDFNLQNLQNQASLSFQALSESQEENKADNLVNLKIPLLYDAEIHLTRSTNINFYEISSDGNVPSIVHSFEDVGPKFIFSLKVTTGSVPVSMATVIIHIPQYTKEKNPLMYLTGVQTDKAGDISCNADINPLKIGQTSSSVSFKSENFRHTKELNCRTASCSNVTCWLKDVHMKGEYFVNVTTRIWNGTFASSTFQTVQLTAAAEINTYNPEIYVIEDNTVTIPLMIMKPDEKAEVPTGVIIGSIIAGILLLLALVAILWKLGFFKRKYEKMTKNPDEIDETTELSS

Turning to `CC[C@H](C)[C@H](OCc1ccccc1)[C@H]1[C@H]([N+](=O)[O-])[C@H](c2ccccc2)N[C@]1(C)C(=O)NCCC(=O)O`, the “fold change (FC)” value in the experiment on CT26 [1] and in the experiment on CT26 [3] was 25 each time. Also, the inhibition result in the experiment with BL21 and in the experiment on B16M was “inactive” in each case. Also, the Kd in [2] amounted to 81.1 µM; at Integrin alpha-L, 10.1 µM. The inhibition entry (in the experiment on B16 [4]; with B16 [5]; in experiment [6]; in experiment [7]; in experiment [8]) was “Active” throughout.

On to `CC[C@H](C)[C@H](OCc1ccccc1)[C@H]1[C@H]([N+](=O)[O-])[C@H](c2ccccc2)N[C@]1(C)C(=O)NCCCCC(=O)O`, for which, in [7], the inhibition entry was “Active”.

In the case of `CC[C@H](C)C(=O)O[C@H]1C[C@@H](C)C=C2C=C[C@H](C)[C@H](CC[C@@H]3C[C@@H](O)CC(=O)O3)[C@H]21`, the result in experiment [9] was inactive.

For `CC[C@H](C)[C@H](OCc1ccccc1F)[C@H]1[C@H]([N+](=O)[O-])[C@H](c2ccsc2)N[C@@H]1C(=O)NCCC(=O)O`, in experiment [7], the inhibition entry is “inactive”.

Consider `CC[C@H](C)[C@H](OCc1ccccc1)[C@H]1[C@H]([N+](=O)[O-])[C@H](c2ccccc2)N[C@@H]1C(=O)NCCC(=O)O`, for which the inhibition result in experiment [7] and in experiment [8] was “Active” in each case.

In the case of `CC[C@H](C)[C@H](OCc1ccccc1)[C@H]1[C@H]([N+](=O)[O-])[C@H](c2ccccc2)N[C@]1(C)C(=O)NCCCC(=O)O`, the result (in the experiment filed under Homo sapiens; in experiment [9]) was inactive. Besides, the inhibition result in experiment [7] was “Active”. Moreover, the Kd on Integrin alpha-L amounted to 7.4 µM.

On to `CC[C@H](C)[C@H](OCc1ccccc1)[C@H]1[C@H]([N+](=O)[O-])[C@H](c2ccccc2)N[C@@H]1C(=O)NCCCC(=O)O`, for which, in experiment [7], the inhibition result was “Active”.

For `CC[C@H](C)[C@H](OCc1ccccc1)[C@H]1[C@H]([N+](=O)[O-])[C@H](c2ccccc2)N[C@@H]1C(=O)NCCCCC(=O)O`, the inhibition entry in experiment [7] was “Active”.

Turning to `CC[C@H](C)[C@H](OCc1ccccc1)[C@H]1[C@H]([N+](=O)[O-])[C@H](c2ccccc2)N[C@]1(C)C(=O)NCCCCCC(=O)O`, the inhibition result in experiment [7] was “Active”.

With `CC[C@H](C)[C@H](OCc1ccccc1)[C@H]1[C@H]([N+](=O)[O-])[C@H](c2ccccc2)N[C@@H]1C(=O)NCCCCCC(=O)O`, the values for the Activity in the experiment with CT26 [10] and with CT26 [11] were 85% and 40%, respectively. Moreover, the inhibition entry in [6] and in experiment [7] was “Active” in each case.

As for `CC[C@H](C)[C@H](OCc1ccccc1)[C@H]1[C@H]([N+](=O)[O-])[C@H](c2ccccc2)N[C@@H]1C(=O)NCC(=O)O`, in experiment [7], the inhibition result was “inactive”.

On to `CC[C@H](C)[C@H](OCc1ccccc1)[C@H]1[C@H]([N+](=O)[O-])[C@H](c2ccccc2)N(C(=O)CN)[C@]1(C)C(=O)NCCC(=O)O`, for which the Activity in the experiment with CT26 [10] stood at 77%; in the experiment on CT26 [11], 40%. The inhibition result in experiment [7] is “Active”.
